The target of test [1] is GABA-A receptor; anion channel. Description: Displacement of [3H]gamma-amino butyric acid from Gamma-aminobutyric acid (GABA-A) receptor of human cerebellar cortex preparation. In general terms: Displacement assays read how much labelled ligand stays bound in the presence of the test substance.
Test [2] is filed under the species Mus musculus. The test can be described thus: Effective dose which decreases the 50% of the convulsions induced by bicuculline in mice. The test is classed as functional.
The species entered for test [3] is Mus musculus. Description: Effective dose which decreases the 50% of the lethality induced by bicuculline in mice. The test is classed as functional. A digest of the protocol:
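Mice given ip serial doses 30 min before iv bicuculline at 0.9 mg/kg, 10 animals per drug per dose per experiment. ED50, the dose protecting half the mice from lethality, derived by log-probit plot.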

The subject of test [4] is Mus musculus. The test can be described thus: Lethal dose which causes death in 50% of the mice within 48 hr of ip administration. Format: functional. The gist of the method:
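Male albino CD1 mice (18–22 g) dosed intraperitoneally, then returned to home cages, 10 per cage. Deaths per dose were counted at 48 h. LD50 was estimated on log-probit paper.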

Test [5] has as its target GABA-A receptor; anion channel. Description: Displacement of [3H]gamma-amino butyric acid from Gamma-aminobutyric acid (GABA-A) receptor of rat brain.

For `NC(=O)CCC/N=C(\c1ccc(Cl)cc1)c1cc(F)ccc1O` [PROGABIDE], the Ki (commonly the equilibrium dissociation constant of an inhibitor or competing ligand from its target) in test [1] amounted to 40000 nM; in test [5], 14000 nM. Moreover, the ED50 – broadly, the dose that gives a 50% effect, or the effect in half of the subjects – was found to be 20 mg/kg in test [2] and 65 mg/kg in test [3]. The LD50 – broadly, the dose expected to kill half of the subjects tested – in test [4] was determined as 900 mg/kg.

Consider `NCc1cc(=O)[nH]o1` [MUSCIMOL], for which the Ki came out at 11 nM in test [1] and 4 nM in test [5]. For the same molecule, the results for the 50% effective dose (ED50) in test [2] and in test [3] were 0.25 mg/kg and more than 2 mg/kg, respectively. This molecule returned a 50% lethal dose (LD50) in test [4] of 17 mg/kg.

Regarding `O=C([O-])CCC/N=C(\c1ccc(Cl)cc1)c1cc(F)ccc1O.[Na+]`, the inhibition constant Ki in test [1] came to 680 nM; in test [5] it was 590 nM. The ED50 in test [2] was 15 mg/kg; in test [3], 70 mg/kg. In test [4], the median lethal dose (LD50) turned out to be 420 mg/kg.

`O=C1NC(=O)C(c2ccccc2)(c2ccccc2)N1` [PHENYTOIN] came in with an ED50 in test [3] of 50 mg/kg. Also, the LD50 in test [4] worked out at 250 mg/kg. For the same molecule, the Ki in test [5] was more than 100000 nM.

As to `CCCC(CCC)C(=O)[O-].[Na+]` [VALPROATE SODIUM], the Ki in test [1] and in test [5] was more than 100000 nM throughout. Moreover, the results for the ED50 in test [2] and in test [3] were 33 mg/kg and 130 mg/kg, respectively. The same molecule yielded an LD50 in test [4] of 1000 mg/kg.

Values taken from ChEMBL document CHEMBL1121465 (J Med Chem, 1980).
